Data as given in ChEMBL document CHEMBL4477204, “Tetrahydroisoquinoline-Derived Urea and 2,5-Diketopiperazine Derivatives as Selective Antagonists of the Transient Receptor Potential Melastatin 8 (TRPM8) Channel Receptor and Antiprostate Cancer Agents” (J Med Chem, 2016).
pEC50, pIC50: −log10 of the molar value. Calls of active or inactive are those of the source. The calls are words filed in the database; no cut-off is given here.

What was measured:
[1] = molecular target: T1, Transient receptor potential cation channel subfamily M member 8 (Rattus norvegicus, UniProt Q8R455); assay: Agonist activity at recombinant rat TRPM8 expressed in HEK293 cells assessed as increase in intracellular calcium accumulation by Fluo-4-AM probe-based spectrofluorimetric assay; format: cell-based; settings: for EC50: hek293; for pEC50: read-out: EC50
T1 sequence (Q8R455 whole entry): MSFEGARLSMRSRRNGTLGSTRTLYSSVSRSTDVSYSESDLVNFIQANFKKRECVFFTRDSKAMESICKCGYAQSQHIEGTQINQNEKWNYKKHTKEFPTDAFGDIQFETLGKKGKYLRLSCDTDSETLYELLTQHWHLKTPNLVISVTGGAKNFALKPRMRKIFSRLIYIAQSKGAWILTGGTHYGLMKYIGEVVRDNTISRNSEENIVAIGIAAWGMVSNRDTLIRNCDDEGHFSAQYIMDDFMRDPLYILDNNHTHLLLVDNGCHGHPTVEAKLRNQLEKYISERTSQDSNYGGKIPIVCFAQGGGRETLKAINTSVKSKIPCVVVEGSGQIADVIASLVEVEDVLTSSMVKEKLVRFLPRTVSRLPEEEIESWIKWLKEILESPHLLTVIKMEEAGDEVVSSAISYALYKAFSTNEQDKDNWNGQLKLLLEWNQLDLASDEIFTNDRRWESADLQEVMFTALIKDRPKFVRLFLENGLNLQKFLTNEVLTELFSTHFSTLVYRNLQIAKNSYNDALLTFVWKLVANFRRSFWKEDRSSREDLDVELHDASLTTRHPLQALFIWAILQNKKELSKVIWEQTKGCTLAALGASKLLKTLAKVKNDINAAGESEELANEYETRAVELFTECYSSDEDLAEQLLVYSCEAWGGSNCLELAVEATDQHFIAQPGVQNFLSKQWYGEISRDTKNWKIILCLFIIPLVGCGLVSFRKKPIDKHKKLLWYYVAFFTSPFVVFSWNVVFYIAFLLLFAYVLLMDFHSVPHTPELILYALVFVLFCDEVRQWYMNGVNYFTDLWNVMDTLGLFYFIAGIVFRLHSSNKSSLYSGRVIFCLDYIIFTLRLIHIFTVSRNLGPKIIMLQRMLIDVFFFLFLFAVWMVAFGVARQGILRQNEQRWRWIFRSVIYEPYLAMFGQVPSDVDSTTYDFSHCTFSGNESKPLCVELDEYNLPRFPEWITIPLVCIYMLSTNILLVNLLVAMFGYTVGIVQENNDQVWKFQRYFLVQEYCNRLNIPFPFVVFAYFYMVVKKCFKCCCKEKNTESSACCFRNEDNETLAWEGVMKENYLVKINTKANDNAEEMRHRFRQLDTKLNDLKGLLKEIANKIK
Method in brief: (§1)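 HEK-293 cells stably expressing rat TRPM8 were loaded with Fluo-4-AM (4 µM, 0.02% Pluronic F-127) for 1 h at 25 °C in serum-free EMEM. They were then washed and suspended in Tyrode's buffer pH 7.4 in a stirred cuvette. [Ca2+]i fluorescence (ex 488/em 516 nm) was read before and after compound addition. Wild-type HEK-293 response was subtracted. Efficacy is expressed versus 4 µM ionomycin; EC50 comes from a sigmoidal fit.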

[2] = molecular target: T1, Transient receptor potential cation channel subfamily M member 8; assay: Antagonist activity at recombinant rat TRPM8 expressed in HEK293 cells assessed as inhibition of icilin-induced intracellular calcium accumulation preincubated for 5 mins followed by icilin addition by Fluo-4-AM probe-based spectrofluorimetric assay; format: cell-based
Method in brief: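 HEK-293 cells stably expressing the listed TRP channel (human TRPV1; rat TRPM8, TRPA1, TRPV2, TRPV3 or TRPV4) were Fluo-4-AM loaded (4 µM, 1 h, 25 °C) and suspended in Tyrode's buffer pH 7.4. Compound was added 5 min before agonist: icilin 0.25 µM (TRPM8), capsaicin 0.1 µM (TRPV1), AITC 100 µM (TRPA1), LPC 3 µM (TRPV2), thymol 100 µM (TRPV3), 4α-PDD 1 µM (TRPV4). Agonist alone was taken as 100%. IC50 from sigmoidal fit, at least triplicate.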

[3] = molecular target: Transient receptor potential cation channel subfamily M member 8 (Rattus norvegicus) (UniProt Q8R455); assay: Agonist activity at recombinant rat TRPM8 expressed in HEK293 cells assessed as increase in intracellular calcium accumulation up to 10 uM by Fluo-4-AM probe-based spectrofluorimetric assay; format: cell-based; method in brief: as §1
Sequence of Transient receptor potential cation channel subfamily M member 8 (Rattus norvegicus) (Q8R455 whole entry, looked up): as the sequence (Q8R455 whole entry) above

[4] = molecular target: Transient receptor potential cation channel subfamily M member 8 (Rattus norvegicus) (UniProt Q8R455); assay: Agonist activity at recombinant rat TRPM8 expressed in HEK293 cells assessed as increase in intracellular calcium accumulation by Fluo-4-AM probe-based spectrofluorimetric assay relative to ionomycin; format: cell-based; method in brief: as §1
in vitro = settings: C57BL/6, mouse, liver microsomes

SMILES | EC50 [1] | pIC50 [2] | pEC50 [1] | Activity [3] | Activity [4] [%] | CLint scaled at 1 h, 3 µM (in vitro) [mL/min/kg]
COc1ccc(CCNC(=O)N2CCc3cc(OC)c(OC)cc3C2c2cccc([N+](=O)[O-])c2)cc1OC (configuration not stated) | Not Active | < 4.30 | – | – | – | –
COc1ccc(CCNC(=O)N2CCc3cc(OC)c(OC)cc3C2c2ccc(Cl)cc2)cc1OC (configuration not stated) | Not Active | 4.50 | – | – | – | –
COc1cc2c(cc1OC)C(c1cccc(-c3cccc([N+](=O)[O-])c3)n1)=NCC2 | Not Active | 4.64 | – | – | – | –
CCC1c2cc(OC)c(OC)cc2CCN1C(=O)NCCc1ccc(OC)c(OC)c1 (configuration not stated) | Not Active | < 4.30 | – | – | – | –
COc1ccc(/C=C2\NC(=O)[C@@H]3Cc4cc(OC)c(OC)cc4[C@@H](c4cccc([N+](=O)[O-])c4)N3C2=O)cc1OC | Not Active | 4.45 | – | – | – | –
COc1ccc(/C=C2\NC(=O)[C@@H]3Cc4cc(OC)c(OC)cc4[C@@H](c4ccc(Br)cc4)N3C2=O)cc1OC | Not Active | 4.37 | – | – | – | –
CCC1c2cc(OC)c(OC)cc2CCN1C(=O)NCCc1cc(OC)c(OC)cc1C(CC)S(=O)(=O)c1ccc(C)cc1 (configuration not stated) | – | < 4.30 | 4.58 | inactive | 15.3 | –
COc1cc2c(cc1OC)[C@@H](c1ccc(C(F)(F)F)cc1)N(C(=O)N1CCc3cc(OC)c(OC)cc3[C@@H]1c1ccc(C(F)(F)F)cc1)CC2 | Not Active | 4.97 | – | – | – | –
COc1ccc(CCNC(=O)N2CCc3cc(OC)c(OC)cc3C2c2ccccc2)cc1OC (configuration not stated) | Not Active | 5.92 | – | – | – | 39.6
COc1cc2c(cc1OC)[C@@H](c1ccc(F)cc1)N(C(=O)N1CCc3cc(OC)c(OC)cc3[C@@H]1c1ccc(F)cc1)CC2 | Not Active | < 4.30 | – | – | – | –
COc1ccc(/C=C2\NC(=O)[C@@H]3Cc4cc(OC)c(OC)cc4[C@@H](c4ccccc4Cl)N3C2=O)cc1OC | Not Active | 4.41 | – | – | – | –
COc1ccc(CCNC(=O)NCCc2ccc(OC)c(OC)c2)cc1OC | Not Active | < 4.30 | – | – | – | –
CCCC1c2cc(OC)c(OC)cc2CCN1C(=O)NCCc1ccc(OC)c(OC)c1 (configuration not stated) | Not Active | < 4.30 | – | – | – | –
COc1ccc(/C=C2\NC(=O)[C@@H]3Cc4cc(OC)c(OC)cc4[C@@H](c4ccccc4)N3C2=O)cc1OC | – | 4.89 | 4.80 | inactive | 14.7 | –
COc1ccc(CCNC(=O)N2CCc3cc(OC)c(OC)cc3C2c2ccc(Br)cc2)cc1OC (configuration not stated) | Not Active | 4.32 | – | – | – | –
COc1cc2c(cc1OC)[C@@H](c1ccc(Oc3ccc([N+](=O)[O-])cc3)cc1)N(C(=O)N1CCc3cc(OC)c(OC)cc3[C@@H]1c1ccc(Oc3ccc([N+](=O)[O-])cc3)cc1)CC2 | Not Active | < 4.30 | – | – | – | –
COc1cc2c(cc1OC)C(c1ccc(C(F)(F)F)cc1)N(C(C)=O)CC2 (configuration not stated) | Not Active | < 4.30 | – | – | – | –
COc1cc2c(cc1OC)[C@H](c1ccc3ccccc3c1)N(C(=O)N1CCc3cc(OC)c(OC)cc3[C@@H]1c1ccc3ccccc3c1)CC2 (racemic) | Not Active | < 4.30 | – | – | – | –

SMILES | EC50 [1] | pIC50 [2] | pEC50 [1] | Activity [3] | Activity [4] [%] | CLint scaled at 1 h, 3 µM (in vitro) [mL/min/kg]
COc1cc2c(cc1OC)C(c1ccc([N+](=O)[O-])cc1[N+](=O)[O-])NCC2 (racemic) | Not Active | < 4.30 | – | – | – | –
COc1cc2c(cc1OC)[C@H](c1ccc([N+](=O)[O-])cc1[N+](=O)[O-])N(C(=O)N1CCc3cc(OC)c(OC)cc3[C@@H]1c1ccc([N+](=O)[O-])cc1[N+](=O)[O-])CC2 (racemic) | Not Active | < 4.30 | – | – | – | –
CCC[C@H]1c2cc(OC)c(OC)cc2CCN1C(=O)N1CCc2cc(OC)c(OC)cc2[C@@H]1CCC (racemic) | Not Active | 5.07 | – | – | – | –
COc1cc2c(cc1OC)C(c1cccc(-c3cccc([N+](=O)[O-])c3)n1)NCC2 (racemic) | Not Active | < 4.30 | – | – | – | –
COc1cc2c(cc1OC)[C@H](c1ccc(Oc3ccc([N+](=O)[O-])cc3)cc1)N(C(=O)N1CCc3cc(OC)c(OC)cc3[C@@H]1c1ccc(Oc3ccc([N+](=O)[O-])cc3)cc1)CC2 (racemic) | Not Active | < 4.30 | – | – | – | –
COc1cc2c(cc1OC)[C@H](c1ccc(C(F)(F)F)cc1)N(C(=O)N1CCc3cc(OC)c(OC)cc3[C@@H]1c1ccc(C(F)(F)F)cc1)CC2 (racemic) | Not Active | 6.74 | – | – | – | 10.1
COc1ccc(OC)c(C[C@@H]2NC(=O)[C@@H]3Cc4c(OC)ccc(OC)c4[C@@H](/C=C/c4ccccc4)N3C2=O)c1 (racemic) | Not Active | 4.51 | – | – | – | –
COc1cc2c(cc1OC)[C@H](c1ccc(Br)cc1)N(C(=O)N1CCc3cc(OC)c(OC)cc3[C@@H]1c1ccc(Br)cc1)CC2 (racemic) | Not Active | 5.66 | – | – | – | 19.1
COc1cc2c(cc1OC)[C@H](c1ccccc1Cl)N(C(=O)N1CCc3cc(OC)c(OC)cc3[C@@H]1c1ccccc1Cl)CC2 (racemic) | Not Active | 4.70 | – | – | – | 52.9
COc1ccc(CCNC(=O)N2CCc3cc(OC)c(OC)cc3C2c2ccccc2Cl)cc1OC (racemic) | Not Active | 4.34 | – | – | – | –
COc1cc2c(cc1OC)[C@H](c1cccc(-c3cccc([N+](=O)[O-])c3)n1)N(C(=O)N1CCc3cc(OC)c(OC)cc3[C@@H]1c1cccc(-c3cccc([N+](=O)[O-])c3)n1)CC2 (racemic) | Not Active | 4.36 | – | – | – | –
COc1cc2c(cc1OC)[C@H](c1cccc([N+](=O)[O-])c1)N(C(=O)N1CCc3cc(OC)c(OC)cc3[C@@H]1c1cccc([N+](=O)[O-])c1)CC2 (racemic) | Not Active | 4.35 | – | – | – | –
COc1cc2c(cc1OC)[C@H](c1ccc([N+](=O)[O-])cc1)N(C(=O)N1CCc3cc(OC)c(OC)cc3[C@@H]1c1ccc([N+](=O)[O-])cc1)CC2 (racemic) | – | < 4.30 | 4.85 | inactive | 22.7 | –
COc1cc(C[C@@H]2NC(=O)[C@@H]3Cc4c(OC)c(C)c(OC)c(OC)c4[C@H](/C=C/c4ccccc4)N3C2=O)c(OC)c(C)c1OC (racemic) | – | 5.49 | 4.68 | inactive | 26.6 | –
COc1cc(C[C@@H]2NC(=O)[C@H](Cc3cc(OC)c(OC)c(C)c3OC)NC2=O)c(OC)c(C)c1OC (racemic) | Not Active | < 4.30 | – | – | – | –
COc1c(C)c(OC)c(OC)c2c1C[C@H]1C(=O)N3[C@@H](Cc4c(OC)c(C)c(OC)c(OC)c4[C@@H]3/C=C/c3ccccc3)C(=O)N1[C@H]2/C=C/c1ccccc1 (racemic) | Not Active | 5.06 | – | – | – | –
COc1cc2c(cc1OC)C(c1ccc(Cl)cc1)NCC2 (racemic) | Not Active | < 4.30 | – | – | – | –
